For 13 molecules, IC50 and inhibition results are on record in ChEMBL document CHEMBL1126272, “Inhibition of collagenase by aranciamycin and aranciamycin derivatives” (J Med Chem, 1992).

The source made the active and inactive calls. No cut-off for these calls is given here.

Experiment [1] in a line: Concentration inhibiting [3H]TdR incorporation in Yoshida sarcoma tumor cells in vitro in rats. The format is functional, cell-based, Rattus norvegicus. In short, it runs like this: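 Yoshida sarcoma cells kept by weekly intraperitoneal passage in Lewis rats. Peritoneal cells washed, placed in RPMI 1640 with 10% FCS at 37 °C, 5% CO2. Nonadherent cells taken after 2 h, set at 10^6 cells/mL, then exposed 24 h to compounds (10^-8–10^-4 M, DMSO ≤0.5%). [3H]thymidine (1 μCi/mL) given for the last 4 h. IC50 for incorporation into DNA read from dose-response curve.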

Experiment [2] has as its target Serine protease 1 (Homo sapiens) (UniProt P07477). Kind of experiment: Inhibitory activity against trypsin at 10e-5 M; NI = no inhibition. The essentials:
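Trypsin dissolved at 1 mg/mL in PBS pH 7.5. Substrate N-α-benzoyl-L-arginine-p-nitroanilide, 0.2 mM in PBS with 5% DMSO, preincubated 5 min at 37 °C with or without compound. Enzyme then added and the reaction followed at 410 nm for 5 min. Compounds dissolved in DMSO, ≤0.5% in samples.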

Experiment [3] has as its target Pancreatic elastase (Sus scrofa) (UniProt P08419+P00772). Kind of experiment: Inhibition of Pancreatic elastase at 10e-5 M; NI means no inhibition. It is filed as protein assay. In short, it runs like this:
(§1)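 Porcine pancreatic elastase diluted to 2 mg/mL in PBS pH 7.5. Substrate N-acetyl-Ala-Ala-Ala-p-nitroanilide, 0.2 mM in PBS with 5% DMSO, preincubated 5 min at 37 °C with or without compound. Enzyme then added and the reaction followed at 410 nm for 5 min. Compounds dissolved in DMSO, ≤0.5% in samples.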

Experiment [4] deals with T1, Chymotrypsin-like elastase family member 2A (Sus scrofa) (UniProt P08419).
T1 sequence (whole entry): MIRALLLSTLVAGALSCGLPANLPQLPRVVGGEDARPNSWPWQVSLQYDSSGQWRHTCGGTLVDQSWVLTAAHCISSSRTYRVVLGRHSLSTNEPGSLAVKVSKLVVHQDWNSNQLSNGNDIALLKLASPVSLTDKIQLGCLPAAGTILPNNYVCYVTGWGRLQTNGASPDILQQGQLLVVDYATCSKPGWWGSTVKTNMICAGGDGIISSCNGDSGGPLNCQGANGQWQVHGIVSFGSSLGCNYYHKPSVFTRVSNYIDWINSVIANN
Kind of experiment: Inhibitory activity against elastase at a concentration of 10e-5 M; NI means no inhibition. In short, it runs like this: as §1

Chain of Serine protease 1 (Homo sapiens) (P07477 whole entry): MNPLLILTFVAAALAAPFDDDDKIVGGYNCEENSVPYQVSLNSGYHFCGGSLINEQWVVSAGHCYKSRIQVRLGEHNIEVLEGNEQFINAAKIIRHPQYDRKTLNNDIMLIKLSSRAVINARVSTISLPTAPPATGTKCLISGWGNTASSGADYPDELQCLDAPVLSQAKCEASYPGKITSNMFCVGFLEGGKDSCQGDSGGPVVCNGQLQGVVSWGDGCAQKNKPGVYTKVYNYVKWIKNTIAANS
Chain of Pancreatic elastase (Sus scrofa) (P00772 whole entry, looked up, one chain of several): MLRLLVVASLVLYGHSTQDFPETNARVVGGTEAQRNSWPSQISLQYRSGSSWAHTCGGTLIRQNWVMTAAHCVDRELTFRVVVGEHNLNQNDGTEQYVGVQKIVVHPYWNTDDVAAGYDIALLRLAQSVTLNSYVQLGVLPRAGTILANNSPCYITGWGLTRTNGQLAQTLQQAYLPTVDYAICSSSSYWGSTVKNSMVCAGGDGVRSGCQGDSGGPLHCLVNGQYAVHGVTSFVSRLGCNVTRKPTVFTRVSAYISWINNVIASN

Broadly, the IC50 is the midpoint of a concentration-inhibition curve. Higher therefore signals lower potency. On to `COc1cccc2c1C(=O)c1c(O)c3c(c(O)c1C2=O)C[C@@](O)(C(C)=O)C[C@@H]3O[C@H]1C[C@H](N)[C@H](O)[C@H](C)O1` [DAUNORUBICIN], for which the IC50 in experiment [1] is < 20 nM. Further, the inhibition result in experiment [2] and in experiment [3] was “inactive” in each case.
In turn, `CO[C@H]1[C@H](O)c2c(cc3c(c2O)C(=O)c2c(O)cccc2C3=O)C(=O)[C@@]1(C)O` came in with a concentration for half-maximal inhibition (IC50) in experiment [1] of 600 nM. For the same molecule, the inhibition entry in experiment [2] and in experiment [3] was “inactive” each time.
For `COc1cccc2c1C(=O)c1c(O)c3c(c(O)c1C2=O)C[C@@](O)(C(=O)CO)C[C@@H]3O[C@H]1C[C@H](N)[C@H](O)[C@H](C)O1` [DOXORUBICIN], the half-maximal inhibitory concentration (IC50) in experiment [1] was < 20 nM. Further, the inhibition result in experiment [2] and in experiment [3] was “inactive” throughout.
For the molecule `COC1C(O[C@@H]2c3c(cc4c(c3O)C(=O)c3c(O)cccc3C4=O)C(=O)[C@@](C)(O)[C@H]2OC)OC(C)C(O)C1O[Si](C)(C)C(C)(C)C` (some centres undefined), it took 1400 nM to reach half-maximal inhibition in experiment [1] (IC50). Besides, the inhibition entry in experiment [2] and in experiment [3] was “inactive” in each case.
Turning to `COC1C(O[C@@H]2c3c(cc4c(c3O)C(=O)c3c(O)cccc3C4=O)C(=O)[C@](C)(O)[C@H]2OC)OC(C)C(O)C1O` (some centres undefined), in experiment [1], half-maximal inhibition (IC50) required 1000 nM. For the same molecule, the inhibition entry in experiment [2] and in experiment [3] was “inactive” throughout.
Take `COC1C(O[C@@H]2c3c(cc4c(c3O)C(=O)c3c(ccc(N(C)C)c3O)C4=O)C(=O)[C@@](C)(O)[C@H]2OC)OC(C)C(O)C1O` (some centres undefined): half-maximal inhibition in experiment [1] (IC50) was put at 630 nM. The inhibition entry in experiment [2] and in experiment [3] was “inactive” in each case.
For `COC1C(O[C@@H]2c3c(cc4c(c3O)C(=O)c3c(O)cccc3C4=O)C(=O)[C@@](C)(O)[C@H]2OC)OC(C)C(OC(C)=O)C1OC(C)=O` (some centres undefined), the half-inhibitory concentration (IC50) in experiment [1] was found to be 1300 nM. Further, the inhibition result in experiment [2] and in experiment [3] was “inactive” each time.
In the case of `COC1C(C)OC(O[C@@H]2c3c(cc4c(c3O)C(=O)c3c(O)cccc3C4=O)C(=O)[C@@](C)(O)[C@H]2OC)C(OC)C1OC` (some centres undefined), 4700 nM corresponded to half-maximal inhibition in experiment [1] (IC50). Further, the inhibition entry in experiment [2] and in experiment [3] was “inactive” each time.
With `CC[C@@]1(O)C[C@H](O[C@H]2C[C@H](N(C)C)[C@H](O[C@H]3C[C@H](O)[C@H](O[C@H]4CCC(=O)[C@H](C)O4)[C@H](C)O3)[C@H](C)O2)c2c(cc3c(c2O)C(=O)c2c(O)cccc2C3=O)[C@H]1C(=O)OC` [ACLARUBICIN], the inhibition result in experiment [4] and in experiment [2] was “inactive” in each case. In experiment [1], the IC50 is < 20 nM.
In the case of `COC1C(O[C@@H]2c3c(cc4c(c3O)C(=O)c3c(O)c(N(C)C)cc(N(C)C)c3C4=O)C(=O)[C@@](C)(O)[C@H]2OC)OC(C)C(O)C1O` (some centres undefined), 5000 nM corresponded to half-maximal inhibition in experiment [1] (IC50). Moreover, the inhibition entry in experiment [2] and in experiment [3] was “inactive” in each case.
With `CCOP(=O)(OCC)O[C@]1(C)C(=O)c2cc3c(c(O)c2[C@@H](OC2OC(C)C(O)C(O)C2OC)[C@@H]1OC)C(=O)c1c(O)cccc1C3=O` (some centres undefined), in experiment [1], half-maximal inhibition (IC50) was put at 630 nM. The inhibition result in experiment [2] and in experiment [3] was “inactive” in each case.
Turning to `COC1C(O[C@@H]2c3c(cc4c(c3O)C(=O)c3c(O)cccc3C4=O)C(=O)[C@@](C)(O)[C@H]2OC)OC(C)C(O)C1O` (some centres undefined), half-maximal inhibition in experiment [1] (IC50) required 2200 nM. For the same molecule, the inhibition result in experiment [2] and in experiment [3] was “inactive” each time.
With `COC1C(O[C@@H]2c3c(cc4c(c3O)C(=O)c3c(O)cccc3C4=O)C(/N=N/S(=O)(=O)c3ccc(C)cc3)[C@@](C)(O)[C@H]2OC)OC(C)C(O)C1O` (some centres undefined), the half-inhibitory concentration (IC50) in experiment [1] was 3900 nM. For the same molecule, the inhibition entry in experiment [2] and in experiment [3] was “inactive” each time.
